Results: paper PMC3306454 (ACS Chemical Biology, 2012)
Several values for one entry are separate records, joined by “and”; a condition that tells them apart may be missing. Equal entries are not always repeated. Entries after “also recorded” stand apart in the source; their conditions may differ.

Columns and labels:
[1] = tested on: RNA 1×1 nucleotide internal loops and fully paired RNA; test: Competition dialysis, binding selectivity; conditions: 1 µM ligand, 1.6 µM RNA, 24 h
How it was run: (§1)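 RNAs were run-off transcribed, carried internal loops in a GNRA-hairpin cassette with a fully paired control, and were PAGE-purified. They were folded by heating at 60 °C for 5 min, then slow cooling. Dialysis units with 1.6 μM RNA stood against 1 μM ligand in buffer (8 mM NaH2PO4, 185 mM NaCl, 1 mM EDTA, pH 7.2), stirred 200 rpm, 24 h, 20–22 °C. SDS was added (1% final); Ct was measured spectrophotometrically; Cb = Ct − Cf.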

[2] = target: RNA containing the 5’CAG/3’GAC motif; test: Fluorescence anisotropy direct binding assay; conditions: read-out: Dissociation constant, 5’CAG/3’GAC
How it was run: (§2)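 RNA was titrated into 50 nM fluorescent test compound in Affinity Buffer (20 mM HEPES pH 7.5, 5 mM KCl, 150 mM NaCl, 1 mM MgCl2), equilibrating 5 min between additions. Anisotropy was read at ex 368 / em 500 nm and plotted against RNA concentration. Kd came from a quadratic binding equation fit.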

[3] = tested on: RNA displaying 5’CAG/3’GAC motif; test: Optical melting experiments; type: binding; conditions: for ΔTm (1 equiv.): one equivalent of ligand; for ΔTm (2 equiv.): two equivalents of ligand
How it was run: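 RNA in Affinity Buffer was denatured at 90 °C and cooled to 15 °C, with ligand at 1 or 2 equivalents. Absorbance at 260 nm was recorded against temperature at 1 °C/min. Tm was calculated as ΔH°×1000/ΔS° − 273.15.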

RNA 5’CCG/3’GCG = test: Fluorescence anisotropy direct binding assay
How it was run: as §2

[4] = tested on: RNA containing 5’CGG/3’GGC; test: Fluorescence anisotropy direct binding assay
How it was run: as §2

[5] = tested on: HD patient-derived fibroblasts expressing r(CAG)69; test: RT-PCR splicing assay in HD fibroblasts; type: cell-based, Human; conditions: for Effect on ATP2A1 splicing: initial screen, 100 µM, both cellular models
How it was run: (§3)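 Fibroblasts were grown in MEM with 10% FBS and nonessential amino acids. SK-N-MC cells, with or without stable r(CAG)74, were grown in DMEM with 10% FBS. At ~60% confluence they received test compound at 50–300 μM final (water for untreated) for 48 h. ~1 μg total RNA was reverse transcribed with random primers, followed by RT-PCR, 2% agarose and ethidium staining. Normal isoform fraction was the normal band over total; ≥6 experiments, two-tailed t test versus untreated.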

[6] = tested on: RNA containing 5’CUG/3’GUC; test: Fluorescence anisotropy direct binding assay
How it was run: as §2

RNA 5’CAG/3’GCC = test: Competition dialysis; type: binding; conditions: bound ligand relative to amount of RNA target
How it was run: as §1

[7] = target: RNA 5’CAG/3’GUC (fully paired RNA); test: Fluorescence anisotropy direct binding assay; conditions: read-out: Dissociation constant, 5’CAG/3’GUC
How it was run: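 The RNA was made by run-off transcription and PAGE-purified, then folded by heating at 60 °C. Anisotropy was read at ex 368 nm and em 500 nm. Kd came from a quadratic binding fit of anisotropy versus RNA concentration.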

RNA 5’CAG/3’GAC = test: Competition dialysis; type: binding; conditions: bound ligand relative to amount of RNA target
How it was run: as §1

[8] = tested on: HD fibroblasts and neuroblastoma cellular models; test: Cell morphology; type: cell-based, Human; conditions: for Toxicity as assessed by cell morphology: initial screen, 100 µM, both cellular models
How it was run: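 HD patient fibroblasts (r(CAG)69) and SK-N-MC neuroblastoma cells stably expressing r(CAG)74 were grown to ~60% confluence. Fresh medium with test compound was added: 100 μM for the screen, 50–300 μM for the dose series, water for untreated. Cells were kept 48 h, and microscopic images of cell morphology served as the toxicity estimate.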

r(CAG)12-MBNL1 complex = test: TR-FRET assay, disruption of the r; type: biochemical
[9] = tested on: nuclear r(CAG)exp foci in HD-derived fibroblasts; test: FISH of nuclear r; type: cell-based, Human
How it was run: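 Fibroblasts (HD line GM04281: r(CAG)17 and r(CAG)69 HTT alleles) at ~60% confluence were given test compound at 50−300 μM final, or water, for 48 h. Cells were fixed in 4% PFA/PBS at 4 °C, prehybridized (30% formamide, 2X SSC, 10 min), and hybridized with a 5′-Cy3, LNA-modified (CTG)6-CA probe. Washes were at 45 °C then 37 °C, and foci were imaged by fluorescence microscopy.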

[10] = tested on: normal neuroblastoma cell line / control cell lines that do not express r(CAG)exp; test: RT-PCR splicing assay in control cell lines; type: cell-based, Human
How it was run: as §3

[11] = tested on: SK-N-MC neuroblastoma cells stably expressing r(CAG)74; test: RT-PCR splicing assay in neuroblastoma; type: cell-based, Human
How it was run: as §3

[12] = neuroblastoma cells expressing r(CAG)74, 48 h

COc1ccc2nc3cc(Cl)ccc3c(N)c2c1 [ACMA, 9-amino-6-chloro-2-methoxy acridine]
Binding preference among RNAs [1]: binds preferentially to the fully paired RNA and the RNA displaying 5’CCG/3’GCC

Cn1cc(NC(=O)c2cc(NC(=O)CN=C(N)N)cn2C)cc1C(=O)NCCC(=N)N [NTSP, netropsin]
Binding preference among RNAs [1]: slight preference for 5’CCG/3’GUC

N=C(N)c1ccc(-c2cc3ccc(C(=N)N)cc3[nH]2)cc1 [DAPI, 4',6-diamidino-2-phenylindole]
Kd [2]: 220 ± 60 nM | ΔTm (1 equiv.) [3]: 6 °C | ΔTm (2 equiv.) [3]: 10 °C | Binding preference among RNAs [1]: preferentially binds to 5’CAG/3’GAC and 5’CAG/3’GCC | Fold weaker binding to 5’CCG/3’GCC than to 5’CAG/3’GAC (RNA 5’CCG/3’GCG; fluorescence anisotropy): ~ 5 fold | Kd (RNA 5’CCG/3’GCG; read-out: Dissociation constant, 5’CCG/3’GCG, direct binding assay): 990 ± 200 nM | Fold weaker binding to 5’CGG/3’GGC than to 5’CAG/3’GAC ([4]; fluorescence anisotropy): approximately 2.5 fold | Kd ([4]; read-out: Dissociation constant, 5’CGG/3’GGC, direct binding assay): 500 ± 100 nM | Effect on ATP2A1 splicing [5]: exacerbated splicing abnormalities of ATP2A1 | Fold weaker binding to 5’CUG/3’GUC than to 5’CAG/3’GAC ([6]; fluorescence anisotropy): approximately 2.5 fold | Kd ([6]; read-out: Dissociation constant, 5’CUG/3’GUC, direct binding assay): 550 ± 200 nM | Binding stoichiometry to 5’CAG/3’GCC (RNA 5’CAG/3’GCC): stoichiometric amounts | Kd [7]: > 3000 nM | Binding stoichiometry to 5’CAG/3’GAC (RNA 5’CAG/3’GAC): stoichiometric amounts | Toxicity as assessed by cell morphology [8]: strongest morphological changes

CN(C)c1ccc2cc3ccc(N(C)C)cc3nc2c1 [AO, Acridine Orange]
Binding preference among RNAs [1]: little preference for binding to a fully paired RNA or any of the RNAs with 1×1 nucleotide internal loops

COc1cccc2c1C(=O)c1c(O)c3c(c(O)c1C2=O)C[C@@](O)(C(C)=O)C[C@@H]3O[C@H]1C[C@H](N)[C@H](O)[C@H](C)O1 [DNM, Daunomycin]
Binding preference among RNAs [1]: prefers to bind 5’CCG/3’GAC

CCN(CC)CCCC(C)Nc1c2ccc(Cl)cc2nc2ccc(OC)cc12 (stereo not drawn) [QNC, Quinacrine]
Binding preference among RNAs [1]: prefers to bind 5’CAG/3’GCC

Nc1ccc2cc3ccc(N)cc3nc2c1 [proflavin, Proflavin]
Binding preference among RNAs [1]: little preference for binding to a fully paired RNA or any of the RNAs with 1×1 nucleotide internal loops

N=C(N)Nc1ccc(OC(=O)c2ccc(NC(=N)N)cc2)cc1 [Compound D6, 4-guanidinophenyl 4-guanidinobenzoate]
Fold more potent than the other compounds studied (r(CAG)12-MBNL1 complex; TR-FRET IC50): at least 20 fold | IC50 (r(CAG)12-MBNL1 complex; pre-formed r(CAG)12-MBNL1 complex, TR-FRET): 3000 nM | ΔTm (1 equiv.) [3]: 3 °C | ΔTm (2 equiv.) [3]: 9 °C | Effect on nuclear r(CAG)exp foci [9]: does not disrupt the formation of nuclear r(CAG)^exp foci; also recorded: does not significantly affect the number or the intensity of nuclear r(CAG)^exp foci | Effect on splicing of other tested transcripts ([10]; control cell lines that do not express toxic r(CAG)exp): does not affect the splicing | Effect on MAPT pre-mRNA splicing ([10]; normal neuroblastoma cell line): more pronounced effect | Concentration giving statistically significant improvement of NCOR2 mis-splicing ([5]; HD fibroblasts, 48 h): 100 to 300 µM and 50 to 300 µM | Effect on ATP2A1 splicing [5]: most significantly improved ATP2A1 mis-splicing | Effect on MAPT pre-mRNA splicing ([11]; neuroblastoma cell line expressing 74 r(CAG) repeats): slightly worsens the splicing of the MAPT pre-mRNA toward the DM-like phenotype | Concentration giving statistically significant improvement of ATP2A1 splicing [11, 12]: 100 to 300 µM | Concentration giving statistically significant improvement of NCOR2 splicing [11, 12]: 100 to 300 µM | Effect on cell morphology ([8]; increasing concentration of D6): cell morphology is not affected | Toxicity as assessed by cell morphology [8]: least amount of toxicity

O=C1c2c(O)ccc(O)c2C(=O)c2c(NCCNCCO)ccc(NCCNCCO)c21 [MTX, Mitoxantrone]
Binding preference among RNAs [1]: slight preference for 5’CCG/3’GAC while it discriminates against 5’CUG/3’GCC
